Source: ChEMBL document CHEMBL3877308, “Design, synthesis and in vitro biological evaluation of oligopeptides targeting E. coli type I signal peptidase (LepB)” (Bioorg Med Chem, 2017)
≈ marks a conversion by molar mass, not a printed value.

Columns and labels:
[1] = molecular target: Signal peptidase I (Escherichia coli K-12) (UniProt P00803); experiment: Inhibition of full length Escherichia coli His6-tagged LepB expressed in Escherichia coli C43(DE3) at 100 uM using dabcyl-VEVGGTATAGAFSRPGLE-(EDANS) as substrate preincubated for 10 mins followed by substrate addition measured for 2 hrs by FRET assay relative to control
Chain of Signal peptidase I (Escherichia coli K-12) (P00803 whole entry): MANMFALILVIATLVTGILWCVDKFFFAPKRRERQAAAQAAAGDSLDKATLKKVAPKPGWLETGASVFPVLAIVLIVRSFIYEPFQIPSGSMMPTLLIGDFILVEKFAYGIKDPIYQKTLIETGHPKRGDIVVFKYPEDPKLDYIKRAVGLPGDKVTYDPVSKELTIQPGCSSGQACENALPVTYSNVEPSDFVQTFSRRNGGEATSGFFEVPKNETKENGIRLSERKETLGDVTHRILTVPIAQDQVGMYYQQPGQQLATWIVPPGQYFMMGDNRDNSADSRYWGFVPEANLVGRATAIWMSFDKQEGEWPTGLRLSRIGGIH
Procedure, shortened: (§1)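 Enzyme came from the membrane fraction, extracted with 1% reduced Triton X-100 and purified by metal-chelation chromatography in 0.5% detergent. FRET pair was dabcyl acceptor and EDANS donor. EcLepB (final about 50 nM) was pre-incubated with compound 10 min at 22 °C. Reaction was then run with 8 µM substrate, following the linear fluorescence increase at 22 °C for 2 h.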

Signal peptidase I = Signal peptidase I (Escherichia coli K-12, UniProt P00803); experiment: Inhibition of full length Escherichia coli His6-tagged LepB expressed in Escherichia coli C43(DE3) using dabcyl-VEVGGTATAGAFSRPGLE-(EDANS) as substrate preincubated for 10 mins followed by substrate addition measured for 2 hrs by FRET assay
Chain of Signal peptidase I (P00803 whole entry): as above
Procedure, shortened: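 Enzyme extracted from the membrane fraction with 1% reduced Triton X-100 and purified by metal-chelation chromatography in 0.5% detergent. Enzyme (final ~50 nM) was pre-incubated with compound for 10 min at 22 °C. The linear rise in EDANS donor fluorescence (dabcyl acceptor) was then followed at 22 °C for 2 h. IC50 came from non-linear regression of sigmoidal rate-versus-concentration curves.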

[2] = molecular target: Signal peptidase I (Escherichia coli K-12) (UniProt P00803); experiment: Inhibition of full length Escherichia coli His6-tagged LepB expressed in Escherichia coli C43(DE3) assessed as residual activity at 2.5 uM using dabcyl-VEVGGTATAGAFSRPGLE-(EDANS) as substrate preincubated for 10 mins followed by substrate addition measured for 2 hrs by FRET assay relative to control; procedure, shortened: as §1
[3] = molecular target: Signal peptidase I (Escherichia coli K-12) (UniProt P00803); experiment: Inhibition of full length Escherichia coli His6-tagged LepB expressed in Escherichia coli C43(DE3) assessed as residual activity at 5 uM using dabcyl-VEVGGTATAGAFSRPGLE-(EDANS) as substrate preincubated for 10 mins followed by substrate addition measured for 2 hrs by FRET assay relative to control; procedure, shortened: as §1
[4] = molecular target: Signal peptidase I (Escherichia coli K-12) (UniProt P00803); experiment: (§2) Inhibition of full length Escherichia coli His6-tagged LepB expressed in Escherichia coli C43(DE3) assessed as residual activity at 10 uM using dabcyl-VEVGGTATAGAFSRPGLE-(EDANS) as substrate preincubated for 10 mins followed by substrate addition measured for 2 hrs by FRET assay relative to control; procedure, shortened: as §1
[5] = molecular target: Signal peptidase I (Escherichia coli K-12) (UniProt P00803); experiment: as §2, with “at 0.002” for “at 10”; procedure, shortened: as §1
[6] = molecular target: Signal peptidase I (Escherichia coli K-12) (UniProt P00803); experiment: as §2, with “at 1.25” for “at 10”; procedure, shortened: as §1
[7] = molecular target: Signal peptidase I (Escherichia coli K-12) (UniProt P00803); experiment: as §2, with “at 0.625” for “at 10”; procedure, shortened: as §1
[8] = molecular target: Signal peptidase I (Escherichia coli K-12) (UniProt P00803); experiment: as §2, with “at 0.313” for “at 10”; procedure, shortened: as §1
[9] = molecular target: Signal peptidase I (Escherichia coli K-12) (UniProt P00803); experiment: as §2, with “at 0.156” for “at 10”; procedure, shortened: as §1
[10] = molecular target: Signal peptidase I (Escherichia coli K-12) (UniProt P00803); experiment: as §2, with “at 0.078” for “at 10”; procedure, shortened: as §1
[11] = molecular target: Signal peptidase I (Escherichia coli K-12) (UniProt P00803); experiment: as §2, with “at 0.039” for “at 10”; procedure, shortened: as §1
[12] = molecular target: Signal peptidase I (Escherichia coli K-12) (UniProt P00803); experiment: as §2, with “at 0.01” for “at 10”; procedure, shortened: as §1
Escherichia coli [13] = experiment: Antibacterial activity against wild type Escherichia coli ATCC 25922 after 16 to 20 hrs by broth microdilution assay; format: functional
Procedure, shortened: (§3)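 MIC by broth microdilution in cation-adjusted Mueller-Hinton II medium, following EUCAST and CLSI guidelines; panel of Gram-negative strains plus S. aureus ATCC 29213.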

Escherichia coli [14] = experiment: Antibacterial activity against Escherichia coli CH3130 harboring tolC deletion mutant after 16 to 20 hrs by broth microdilution assay; format: functional
Procedure, shortened: (§4)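 Broth microdilution MIC in cation-adjusted Mueller-Hinton II medium, following EUCAST and CLSI guidelines; tested on a panel of Gram-negative strains plus S. aureus ATCC 29213 (wild-type).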

Escherichia coli [15] = experiment: Antibacterial activity against Escherichia coli D22 harboring lpxC mutant after 16 to 20 hrs by broth microdilution assay; format: functional; procedure, shortened: as §4
Pseudomonas aeruginosa [16] = experiment: Antibacterial activity against wild type Pseudomonas aeruginosa PAO1 after 16 to 20 hrs by broth microdilution assay; format: functional; procedure, shortened: as §3
Pseudomonas aeruginosa [17] = experiment: Antibacterial activity against wild type Pseudomonas aeruginosa PAO750 harboring efflux defective mutant after 16 to 20 hrs by broth microdilution assay; format: functional; procedure, shortened: as §4
Klebsiella pneumoniae = experiment: Antibacterial activity against wild type Klebsiella pneumoniae […] after 16 to 20 hrs by broth microdilution assay; format: functional; procedure, shortened: as §3
Staphylococcus aureus = experiment: Antibacterial activity against wild type Staphylococcus aureus ATCC 29213 after 16 to 20 hrs by broth microdilution assay; format: functional; procedure, shortened: as §3
Acinetobacter baumannii = experiment: Antibacterial activity against wild type Acinetobacter baumannii ATCC 19606 after 16 to 20 hrs by broth microdilution assay; format: functional; procedure, shortened: as §3
[18] = Cytotoxicity against human HepG2 cells assessed as reduction in cell viability after 72 hrs by fluorescein diacetate dye based fluorometric microculture assay; format: toxicity
Procedure, shortened: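 FMCA on HepG2 cells read at 72 h. Survival index (%) is fluorescence in test wells as percent of control cultures, with blank values subtracted. IC50 was obtained by non-linear regression of log concentration-effect curves.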

[19] = Hemolytic activity against human RBC at 100 uM after 45 mins by spectrophotometric method relative to control; format: ADME, cell-based, Erythrocyte; details: red blood cells (RBC), read-out: Activity
Procedure, shortened: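 Hemolysis was tested using red blood cells from heparinized human blood.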

[20] = molecular target: Signal peptidase I (Escherichia coli K-12) (UniProt P00803); experiment: as §2, with “at 0.02” for “at 10”; procedure, shortened: as §1

CCCCCCCCCC(=O)N1CCC[C@H]1C(=O)N[C@H](C(=O)N[C@@H](C)C(=O)N[C@@H](CC(N)=O)C(=O)N[C@@H](C)C(=O)C(=O)NC(C)(C)C)[C@H](C)O
inhibition [1]: 31.5%

CCCCCCCCCC(=O)N1CCC[C@H]1C(=O)N[C@H](C(=O)N[C@@H](C)C(=O)N[C@@H](CC(N)=O)C(=O)N[C@@H](C)C(=O)N1CCC[C@H]1C(=O)NC)[C@H](C)O
inhibition [1]: 31.3%

CC(=O)N1CCC[C@H]1C(=O)N[C@H](C(=O)N[C@@H](C)C(=O)N[C@@H](CC(N)=O)C(=O)N[C@@H](C)C(=O)C(=O)NCc1cccc2ccccc12)[C@H](C)O
inhibition [1]: 32.3%

CC(=O)N[C@@H](C)B1O[C@@H]2C[C@@H]3C[C@@H](C3(C)C)[C@]2(C)O1
inhibition [1]: 18%

CCCCc1ccc(-c2ccc(C(=O)N[C@@H](CCN)C(=O)N[C@H](C(=O)N[C@@H](C)C(=O)N[C@@H](CCCCN)C(=O)N[C@@H](C)B3O[C@@H]4C[C@@H]5C[C@@H](C5(C)C)[C@]4(C)O3)[C@H](C)O)cc2)cc1
IC50 (Signal peptidase I): 110 nM | Activity [2]: 3.33% | Activity [3]: 0.501% | Activity [4]: -0.117% | Activity [5]: 98.2% | Activity [6]: 0.522% | Activity [7]: 6.98% | Activity [8]: 18.9% | Activity [9]: 25.3% | Activity [10]: 72.7% | Activity [11]: 80.2% | Activity [12]: 86.8% | MIC (Escherichia coli [13]): 8 µg/mL (≈ 9.3 µM) | MIC (Escherichia coli [14]): 4 µg/mL (≈ 4.65 µM) | MIC (Escherichia coli [15]): 1 µg/mL (≈ 1.16 µM) | MIC (Pseudomonas aeruginosa [16]): 32 µg/mL (≈ 37.2 µM) | MIC (Pseudomonas aeruginosa [17]): 8 µg/mL (≈ 9.3 µM) | MIC (Klebsiella pneumoniae): 2 µg/mL (≈ 2.33 µM) | MIC (Staphylococcus aureus): < 0.125 µg/mL | MIC (Acinetobacter baumannii): 32 µg/mL (≈ 37.2 µM) | IC50 at 72 h [18]: 12500 nM | hemolysis at 0.75 h, 100 µM [19]: 12.8%

CNC(=O)[C@@H]1CCCN1C(=O)[C@H](C)NC(=O)[C@H](CC(N)=O)NC(=O)[C@H](C)NC(=O)[C@@H](NC(=O)[C@@H]1CCCN1C(C)=O)[C@H](C)O
inhibition [1]: 35.8%

CCCCCCc1ccc(-c2ccc(C(=O)N3CCC[C@H]3C(=O)N[C@H](C(=O)N[C@@H](C)C(=O)N[C@@H](CC(N)=O)C(=O)N[C@@H](C)B(O)O)[C@H](C)O)cc2)cc1
IC50 (Signal peptidase I): 230 nM | Activity [2]: 7.49% | Activity [3]: 4.71% | inhibition [1]: > 50% | Activity [4]: 7.23% | Activity [6]: 16.8% | Activity [7]: 33.5% | Activity [8]: 38.4% | Activity [9]: 62.6% | Activity [10]: 95.5% | Activity [11]: 97% | Activity [20]: 97.9% | Activity [12]: 97.1% | MIC (Escherichia coli [13]): > 64 µg/mL | MIC (Escherichia coli [14]): > 64 µg/mL | MIC (Escherichia coli [15]): > 64 µg/mL | MIC (Pseudomonas aeruginosa [16]): > 64 µg/mL | MIC (Pseudomonas aeruginosa [17]): > 64 µg/mL | MIC (Klebsiella pneumoniae): > 64 µg/mL | MIC (Staphylococcus aureus): 4 µg/mL (≈ 5.43 µM) | MIC (Acinetobacter baumannii): > 64 µg/mL | IC50 at 72 h [18]: > 64000 nM | hemolysis at 0.75 h, 100 µM [19]: 1.1%

CC(=O)N[C@@H](C)C(=O)C(=O)NCc1cccc2ccccc12
inhibition [1]: 31%
